≈ marks a conversion by molar mass, not a printed value.
Assays:
MCF7 [1] = assay: Cytotoxicity against human MCF7 cells assessed as cell growth inhibition after 72 hrs by MTT assay; assay type: functional, cell-based; conditions: MCF7, 72 h
How it was run: (§1)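 MTT growth assay in human cancer lines (MCF-7, HepG2, BGC-823, HeLa, A549), 72 h after treatment; 5-fluorouracil as reference. IC50 (μg/mL) taken as concentration giving 50% growth inhibition versus untreated control.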

HeLa [2] = assay: Cytotoxicity against human HeLa cells assessed as cell growth inhibition after 72 hrs by MTT assay; assay type: functional, cell-based; how it was run: as §1
HepG2 [3] = assay: Cytotoxicity against human HepG2 cells assessed as cell growth inhibition after 72 hrs by MTT assay; assay type: functional, cell-based; conditions: HepG2, 72 h; how it was run: as §1
[4] = Cytotoxicity against human BCG823 cells assessed as cell growth inhibition after 72 hrs by MTT assay; assay type: functional, cell-based; conditions: BCG823, 72 h; how it was run: as §1
A549 [5] = assay: Cytotoxicity against human A549 cells assessed as cell growth inhibition after 72 hrs by MTT assay; assay type: functional, cell-based; conditions: A549, 72 h; how it was run: as §1
MCF7 [6] = assay: Cytotoxicity against human MCF7 cells assessed as cell growth inhibition at 20 ug/ml after 72 hrs by MTT assay; assay type: functional; conditions: MCF7, 72 h, read-out: GI
HeLa [7] = assay: Cytotoxicity against human HeLa cells assessed as cell growth inhibition at 20 ug/ml after 72 hrs by MTT assay; assay type: functional; conditions: read-out: GI
HepG2 [8] = assay: Cytotoxicity against human HepG2 cells assessed as cell growth inhibition at 20 ug/ml after 72 hrs by MTT assay; assay type: functional; conditions: HepG2, 72 h, read-out: GI
[9] = Cytotoxicity against human BCG823 cells assessed as cell growth inhibition at 20 ug/ml after 72 hrs by MTT assay; assay type: functional; conditions: BCG823, 72 h, read-out: GI
A549 [10] = assay: Cytotoxicity against human A549 cells assessed as cell growth inhibition at 20 ug/ml after 72 hrs by MTT assay; assay type: functional; conditions: A549, 72 h, read-out: GI
[11] = system: MCF-7, HepG2, BGC-823, HeLa, A549 cancer cell lines (Homo sapiens); assay: Cytotoxicity against human MCF-7, HepG2, BGC-823, HeLa and A549 cells assessed as cell growth inhibition at 20 ug/ml after 72 hrs by MTT assay; conditions: read-out: GI
[12] = Cytotoxicity against human HL7702 cells assessed as cell growth inhibition after 72 hrs by MTT assay; assay type: cell-based; conditions: L02, 72 h
HepG2 [13] = assay: Induction of apoptosis in human HepG2 cells assessed as viable cells at 1.82 ug/ml after 24 to 48 hrs by Annexin V-FITC/propidium iodide staining based flow cytometry (reference value: 95.6 %); assay type: functional; conditions: read-out: Activity
HepG2 [14] = assay: Induction of apoptosis in human HepG2 cells assessed as early apoptotic cells at 1.82 ug/ml after 24 to 48 hrs by Annexin V-FITC/propidium iodide staining based flow cytometry (reference value: 2.5 %); assay type: functional
HepG2 [15] = assay: Induction of apoptosis in human HepG2 cells assessed as late apoptotic cells at 1.82 ug/ml after 24 to 48 hrs by Annexin V-FITC/propidium iodide staining based flow cytometry (reference value: 0.1 %); assay type: functional
HepG2 [16] = assay: Induction of apoptosis in human HepG2 cells assessed as necrotic cells at 1.82 ug/ml after 24 to 48 hrs by Annexin V-FITC/propidium iodide staining based flow cytometry (reference value: 1.8 %); assay type: functional
HepG2 [17] = assay: Induction of apoptosis in human HepG2 cells assessed as viable cells at 3.64 ug/ml after 24 to 48 hrs by Annexin V-FITC/propidium iodide staining based flow cytometry (reference value: 95.6 %); assay type: functional; conditions: read-out: Activity
HepG2 [18] = assay: Induction of apoptosis in human HepG2 cells assessed as early apoptotic cells at 3.64 ug/ml after 24 to 48 hrs by Annexin V-FITC/propidium iodide staining based flow cytometry (reference value: 2.5 %); assay type: functional
HepG2 [19] = assay: Induction of apoptosis in human HepG2 cells assessed as late apoptotic cells at 3.64 ug/ml after 24 to 48 hrs by Annexin V-FITC/propidium iodide staining based flow cytometry (reference value: 0.1 %); assay type: functional
HepG2 [20] = assay: Induction of apoptosis in human HepG2 cells assessed as necrotic cells at 3.64 ug/ml after 24 to 48 hrs by Annexin V-FITC/propidium iodide staining based flow cytometry (reference value: 1.8 %); assay type: functional

Row | Compound | IC50 (MCF7 [1]) | IC50 (HeLa [2]) | IC50 (HepG2 [3]) | IC50 [4] | IC50 (A549 [5]) | inhibition of growth at 20 µg/mL (MCF7 [6]) | inhibition of growth at 20 µg/mL (HeLa [7]) | inhibition of growth at 20 µg/mL (HepG2 [8]) | inhibition of growth at 20 µg/mL [9] | inhibition of growth at 20 µg/mL (A549 [10]) | inhibition at 72 h, 20 ug/ml [11] | IC50 [12] | viability at 1.82 µg/mL (HepG2 [13]) | Activity (HepG2 [14]) | Activity (HepG2 [15]) | Activity (HepG2 [16]) | viability at 3.64 µg/mL (HepG2 [17]) | Activity (HepG2 [18]) | Activity (HepG2 [19]) | Activity (HepG2 [20])
1 | CNc1nc(C)c(C(=O)N/N=C/c2cccc(C(F)(F)F)c2)s1 | > 100 µg/mL | > 100 µg/mL | > 100 µg/mL | > 100 µg/mL | > 100 µg/mL | < 30% | < 30% | < 30% | < 30% | < 30% | < 30% |  |  |  |  |  |  |  |  | 
2 | CNc1nc(C)c(C(=O)N/N=C/c2ccccc2C(F)(F)F)s1 | > 100 µg/mL | > 100 µg/mL | > 100 µg/mL | > 100 µg/mL | > 100 µg/mL | < 30% | < 30% | < 30% | < 30% | < 30% | < 30% |  |  |  |  |  |  |  |  | 
3 | O=c1[nH]cc(F)c(=O)[nH]1 [FLUOROURACIL] | 10.8 µg/mL (≈ 83 µM) | 10.7 µg/mL (≈ 82.4 µM) |  | 10.9 µg/mL (≈ 83.7 µM) | 10.5 µg/mL (≈ 80.7 µM) |  |  |  |  |  |  | 14.5 µg/mL (≈ 112 µM) |  |  |  |  |  |  |  | 
4 | CN(C(=O)NC(=O)c1ccc(F)c(F)c1)c1nc(C(F)(F)F)c(C(=O)N/N=C/c2ccc(C(F)(F)F)cc2)s1 | 5.93 µg/mL (≈ 10.2 µM) | 5.1 µg/mL (≈ 8.8 µM) | 6.26 µg/mL (≈ 10.8 µM) | 3.85 µg/mL (≈ 6.64 µM) | 6.07 µg/mL (≈ 10.5 µM) |  |  |  |  |  |  | 13.2 µg/mL (≈ 22.9 µM) |  |  |  |  |  |  |  | 
5 | CNc1nc(C(F)(F)F)c(C(=O)N/N=C/c2ccc(C(F)(F)F)cc2)s1 | > 100 µg/mL | > 100 µg/mL | > 100 µg/mL | > 100 µg/mL | > 100 µg/mL | < 30% | < 30% | < 30% | < 30% | < 30% | < 30% |  |  |  |  |  |  |  |  | 
6 | CNc1nc(C)c(C(=O)N/N=C/c2cc(C(F)(F)F)cc(C(F)(F)F)c2)s1 | > 100 µg/mL | > 100 µg/mL | > 100 µg/mL | > 100 µg/mL | > 100 µg/mL | < 30% | < 30% | < 30% | < 30% | < 30% | < 30% |  |  |  |  |  |  |  |  | 
7 | CN(C(=O)NC(=O)c1ccc(F)c(F)c1)c1nc(C(F)(F)F)c(C(=O)N/N=C/c2cc(C(F)(F)F)cc(C(F)(F)F)c2)s1 | 2.61 µg/mL (≈ 4.03 µM) | 4.45 µg/mL (≈ 6.87 µM) | 5.47 µg/mL (≈ 8.45 µM) | 3.51 µg/mL (≈ 5.42 µM) | 5.47 µg/mL (≈ 8.45 µM) |  |  |  |  |  |  | 20.1 µg/mL (≈ 31 µM) |  |  |  |  |  |  |  | 
8 | CN(C(=O)NC(=O)c1ccc(C(F)(F)F)cc1)c1nc(C(F)(F)F)c(C(=O)N/N=C/c2ccccc2C(F)(F)F)s1 | 2.21 µg/mL (≈ 3.61 µM) | 3.76 µg/mL (≈ 6.15 µM) | 3.64 µg/mL (≈ 5.95 µM) | 2.53 µg/mL (≈ 4.14 µM) | 6.68 µg/mL (≈ 10.9 µM) |  |  |  |  |  |  | 12.4 µg/mL (≈ 20.3 µM) | 91.5% | 7.8% | 0.4% | 0.3% | 77.9% | 18.6% | 0.3% | 3.2%
9 | CNc1nc(C(F)(F)F)c(C(=O)N/N=C/c2cc(C(F)(F)F)cc(C(F)(F)F)c2)s1 | > 100 µg/mL | > 100 µg/mL | > 100 µg/mL | > 100 µg/mL | > 100 µg/mL | < 30% | < 30% | < 30% | < 30% | < 30% | < 30% |  |  |  |  |  |  |  |  | 
10 | CN(C(=O)NC(=O)c1ccc(F)c(F)c1)c1nc(C(F)(F)F)c(C(=O)N/N=C/c2cccc(C(F)(F)F)c2)s1 | 4.15 µg/mL (≈ 7.16 µM) | 4.21 µg/mL (≈ 7.27 µM) | 5.6 µg/mL (≈ 9.66 µM) | 4.46 µg/mL (≈ 7.7 µM) | 6.52 µg/mL (≈ 11.3 µM) |  |  |  |  |  |  | 23.5 µg/mL (≈ 40.5 µM) |  |  |  |  |  |  |  | 
11 | CNc1nc(C)c(C(=O)N/N=C/c2ccc(C(F)(F)F)cc2)s1 | > 100 µg/mL | > 100 µg/mL | > 100 µg/mL | > 100 µg/mL | > 100 µg/mL | < 30% | < 30% | < 30% | < 30% | < 30% | < 30% |  |  |  |  |  |  |  |  | 
12 | CN(C(=O)NC(=O)c1ccc(C(F)(F)F)cc1)c1nc(C(F)(F)F)c(C(=O)N/N=C/c2cccc(C(F)(F)F)c2)s1 | 8.95 µg/mL (≈ 14.6 µM) | 6.2 µg/mL (≈ 10.1 µM) | 7.95 µg/mL (≈ 13 µM) | 1.84 µg/mL (≈ 3.01 µM) | 6.66 µg/mL (≈ 10.9 µM) |  |  |  |  |  |  | 18 µg/mL (≈ 29.4 µM) |  |  |  |  |  |  |  | 
13 | CNc1nc(C(F)(F)F)c(C(=O)N/N=C/c2cccc(C(F)(F)F)c2)s1 | > 100 µg/mL | > 100 µg/mL | > 100 µg/mL | > 100 µg/mL | > 100 µg/mL | < 30% | < 30% | < 30% | < 30% | < 30% | < 30% |  |  |  |  |  |  |  |  | 
14 | CNc1nc(C(F)(F)F)c(C(=O)N/N=C/c2ccccc2C(F)(F)F)s1 | > 100 µg/mL | > 100 µg/mL | > 100 µg/mL | > 100 µg/mL | > 100 µg/mL | < 30% | < 30% | < 30% | < 30% | < 30% | < 30% |  |  |  |  |  |  |  |  | 
